This note sets out measurements from ChEMBL document CHEMBL4513216, “Probing the Open Global Health Chemical Diversity Library for Multistage-Active Starting Points for Next-Generation Antimalarials” (ACS Infect Dis, 2020).

The structures appear in SMILES notation.

This data set can be described thus: Toxicity liver stage against HepG2, at 10uM. The class given is cell-based. More on the design: test concentration 10 uM, cell line HepG2-A16-CD81EGFP. The conditions noted are these: human, HepG2-A16-CD81EGFP cells; read-out: INHIBITION
A digest of the protocol:
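Uninfected HepG2-A16-CD81EGFP cells, 3 × 10^3 per well, 1536-well, plated on prespotted compound at 10 μM final, parasite-free screening media added to match infected plates; puromycin 10 μM positive, DMSO 0.5% negative; run in parallel with 48 h PbLuc assay at 37 °C, 5% CO2; viability by CellTiter-Glo luminescence, normalized to controls.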
Turning to `COc1cccc(CNC(=O)CCC2=Nc3ccccc3S(=O)(=O)N2)c1`, the cytotoxicity at 10 µM stood at 4.19%.

In the case of `CCOC(=O)CNC(=O)NCc1cccn1Cc1ccccc1F`, the cytotoxicity at 10 µM is -2.24%.

Consider `COC1CN(C(=O)NC2CCCC2)CCC(=O)N(C)c2ccccc21` (configuration not stated), for which the cytotoxicity at 10 µM was -9.35%.

For `Cc1ccc(C(=O)N2CC[C@@]3(O)CCCC[C@H]3C2)cc1`, the cytotoxicity at 10 µM is -45.1%.

As to `Cn1nnnc1SC1CCc2ccccc2NC1=O` (configuration not stated), the cytotoxicity at 10 µM was -3.22%.

With `O=C(Nc1ncc[nH]1)c1cc(-c2cccnc2)n[nH]1`, the cytotoxicity at 10 µM was found to be 5.69%.

Regarding `CCCS(=O)(=O)NCc1nc(C)cc(N2CCCC2)n1`, the cytotoxicity at 10 µM was determined as 8.09%.

Turning to `Cc1ccc(N2CC[C@@H]3[C@@H](CO[C@H]3CNC(=O)c3ccco3)C2)nn1`, the cytotoxicity at 10 µM stood at 9.43%.

Take `Cc1noc([C@@]23CCO[C@@H]2CCN(C(=O)c2cc(C)c(C)s2)C3)n1`: the cytotoxicity at 10 µM amounted to 8.73%.

Regarding `COCCN1C(=O)[C@]2(CC[C@@H]3CN(C(=O)NC(C)C)C[C@@H]32)N=C1C`, the cytotoxicity at 10 µM is -57.5%.

As for `Cc1ccsc1C(=O)N1CCC2(CC(C(=O)N(C)C(C)C)=NO2)C1` (configuration not stated), the cytotoxicity at 10 µM was -126%.

`COCC(=O)N1CCCn2c(CN3CCCC3)nnc2C1`: the cytotoxicity at 10 µM is -130%.

Consider `CCN1CC2(CC1=O)CN(C(=O)c1ccsc1)CCN(C(=O)N(C)C)C2` (configuration not stated), for which the cytotoxicity at 10 µM came to 3.01%.

In the case of `Cc1ccc2c(c1)C1(CC2)CCN(c2nncs2)CC1`, the cytotoxicity at 10 µM was found to be 9.43%.

On to `COc1ccccc1C(=O)Nc1c(F)c(C(=O)NCCC(C)C)nn1C`, for which the cytotoxicity at 10 µM is -11.1%.

Consider `Cc1nn(C)c2c(NCc3ccc(F)cc3)nc(C3CC3)nc12`, for which the cytotoxicity at 10 µM is 0.107%.

Consider `Cc1cc(C)n(C(=O)c2cn(C)nc2S(=O)(=O)N2CCSCC2)n1`, for which the cytotoxicity at 10 µM is -2.64%.

In the case of `Fc1ccc(Nc2ccc(C3CCN(Cc4ncc[nH]4)CC3)nc2)nc1`, the cytotoxicity at 10 µM is -1.85%.

`O=C(O)c1ccccc1-c1ccc(CNC(=O)C2CCOCC2)cc1`: the cytotoxicity at 10 µM was 1.33%.

Take `CCCN(CCn1c(=O)oc2ccccc21)CC1CC1`: the cytotoxicity at 10 µM came out at 1.78%.

For the compound `O=C(Nc1cc(Cl)ccc1N1CCCCC1)c1ccccn1`, the cytotoxicity at 10 µM was -55%.

`Cc1ccc(-n2cc(C)cn2)c(NC(=O)NC2(C)CCOC2)c1` (configuration not stated): the cytotoxicity at 10 µM is -43.2%.

As to `CCS(=O)(=O)CCCN1CCSCC1c1ccc(Cl)cc1` (configuration not stated), the cytotoxicity at 10 µM was -5.05%.

Take `N#CC1(C(=O)N2CCOC(c3ccc(Cl)cc3)C2)CCCC1` (configuration not stated): the cytotoxicity at 10 µM was found to be 1.36%.

Regarding `COc1ccccc1CC(C)(C)C(=O)NCC(=O)Nc1cccnc1`, the cytotoxicity at 10 µM was 9.21%.

With `CCn1cnnc1CNC(=O)NCC(C(C)C)N1CCOCC1` (configuration not stated), the cytotoxicity at 10 µM is 13.5%.

With `CSCCC(NC(N)=O)C(=O)NCc1ccc(-n2cccn2)cc1` (configuration not stated), the cytotoxicity at 10 µM worked out at 18%.

As to `CSCc1cc(F)ccc1CNC(=O)N1CCC(CO)CC1`, the cytotoxicity at 10 µM came out at 1.82%.

For the compound `O[C@H]1Cc2ccccc2[C@H]1Nc1ncccc1C(F)(F)F`, the cytotoxicity at 10 µM was 5.95%.

On to `CC(C(N)=O)N(C)Cc1ccccc1C(F)(F)F` (configuration not stated), for which the cytotoxicity at 10 µM was -5.54%.

Turning to `NC(=O)Nc1ccc(C(=O)NCCn2cccc2)cc1`, the cytotoxicity at 10 µM is -1.23%.

`CCC(CNC(=O)c1ccccc1Br)N1CCc2ccccc2C1` (configuration not stated): the cytotoxicity at 10 µM came out at 16.6%.

As to `CC(C)CCCC(C)NC(=O)c1ccc(OCC(N)=O)cc1` (configuration not stated), the cytotoxicity at 10 µM amounted to 10.2%.

Turning to `CSc1ccc(CN(C)Cc2noc(C(C)(C)C)n2)cc1`, the cytotoxicity at 10 µM was -8.58%.

In the case of `Cc1ccccc1CN(C)C(=O)Cn1nc(-c2ccc(F)cc2)oc1=O`, the cytotoxicity at 10 µM was -19.3%.

For the compound `CN(Cc1nnc(C2CC2)o1)C1CCN(CCc2cccs2)C1` (configuration not stated), the cytotoxicity at 10 µM is -2.01%.

On to `CCc1nc(CN2CCCC(N(C)CCc3cccs3)C2)no1` (configuration not stated), for which the cytotoxicity at 10 µM is 15.5%.

For the compound `Cc1cnn(CC(C)NCc2nc(-c3ccccn3)no2)c1` (configuration not stated), the cytotoxicity at 10 µM worked out at 0.234%.

Regarding `c1cc(NCc2cscn2)cc(OCCN2CCCCC2)c1`, the cytotoxicity at 10 µM was -20.7%.

Consider `Cn1cc(NC(=O)c2cccc(Cl)c2)c(=O)n(C)c1=O`, for which the cytotoxicity at 10 µM was -1.86%.

As for `CCOc1ncccc1NC(=O)Nc1c(C)nn(C(C)C)c1C`, the cytotoxicity at 10 µM came to 17.8%.

As to `CCN(c1ccccc1)S(=O)(=O)c1cc(C(=O)O)cc2c1CCC2`, the cytotoxicity at 10 µM came out at 9.69%.

For `CCN(CC1CCOC1)C(=O)c1cc(Cl)c2c(c1)OCO2` (configuration not stated), the cytotoxicity at 10 µM was determined as 8.88%.

Turning to `CN(Cc1ccncc1)C(=O)NCc1cn(-c2ccccc2)nn1`, the cytotoxicity at 10 µM was -55.7%.

For the compound `O=C(NCc1ccccc1OCC1CC1)C1CCOC1` (configuration not stated), the cytotoxicity at 10 µM is 4.94%.

Consider `Cc1ccsc1CNC(=O)c1ccc(N2CCOC2=O)cc1`, for which the cytotoxicity at 10 µM came to 22.2%.

On to `Cc1nc(C(=O)N2CC(C)Sc3ccccc32)cs1` (configuration not stated), for which the cytotoxicity at 10 µM is -3.71%.

On to `NS(=O)(=O)CCNC(=O)c1nnn(-c2ccccc2)c1C1CC1`, for which the cytotoxicity at 10 µM was -12.2%.

With `CCc1nc(CCNC(=O)C2CCOC2)sc1C` (configuration not stated), the cytotoxicity at 10 µM is -20.4%.

For the compound `CC(C)(C)c1nc(CN2CCC(c3nc4cc(Cl)ccc4o3)CC2)no1`, the cytotoxicity at 10 µM turned out to be 3.9%.

Regarding `Cc1ccc(CN2CCC3(CC(C(=O)NC4CCC4)=NO3)C2)o1` (configuration not stated), the cytotoxicity at 10 µM was -97.5%.

On to `Cc1ccoc1C(=O)N1C[C@@H](OCC2CCOCC2)[C@H]2OCCC[C@H]21`, for which the cytotoxicity at 10 µM amounted to 4.11%.

On to `Cn1cccc1C(=O)N1CCCC2(CCCN2Cc2cccnc2)C1` (configuration not stated), for which the cytotoxicity at 10 µM worked out at 2.88%.

With `Cn1c(CN2CCC(OCc3cccnc3)CC2)cc2ccccc21`, the cytotoxicity at 10 µM was -2.65%.

`CCc1ncc(CN2CCOC(Cc3cccc(F)c3)C2)cn1` (configuration not stated): the cytotoxicity at 10 µM stood at 0.0753%.

As to `Cc1nn(C)c(C)c1NC(=O)c1cccc(CN2CC[C@H](O)C2)c1`, the cytotoxicity at 10 µM amounted to 1.08%.

`CCN1CCCC(C)(C(=O)NCc2nncn2CCc2ccccc2)C1` (configuration not stated): the cytotoxicity at 10 µM is -10.2%.

For the compound `CC(C)(O)CCc1cccc(C(=O)NCc2nccs2)c1`, the cytotoxicity at 10 µM is -50.7%.

For `O=c1c2cccc(Cl)c2ncn1C1CCNC1` (configuration not stated), the cytotoxicity at 10 µM was -41.2%.

With `CN(C)CCNc1ccc(-c2nc(COc3ccccc3)no2)cn1`, the cytotoxicity at 10 µM amounted to 10.2%.

`Cc1cc(CN(C)Cc2csc(-c3cccs3)n2)n[nH]1`: the cytotoxicity at 10 µM was -4.14%.

On to `Cc1nc(-c2cn(CCN)nn2)n(-c2ccc3c(c2)CCC3)n1`, for which the cytotoxicity at 10 µM worked out at 2.86%.

As for `CC[C@@]1(O)CCN(Cc2cc(C3CCCCC3)no2)C[C@H]1O`, the cytotoxicity at 10 µM is -4.18%.

`CC1CCCN(c2ccc(C(N)=O)cc2NC(=O)CC2=CCNCC2)C1` (configuration not stated): the cytotoxicity at 10 µM is -46.3%.

In the case of `CCN1CCN(Cc2nc(CCc3ccccc3)n[nH]2)CC1`, the cytotoxicity at 10 µM is -10.7%.

On to `Cc1noc(-c2ccnc(Oc3ccccc3CN3CCCCC3)c2)n1`, for which the cytotoxicity at 10 µM is -1.76%.

Consider `CC(CN1CCC(c2ccccc2)CC1)n1cnc2ccccc21` (configuration not stated), for which the cytotoxicity at 10 µM amounted to 15.5%.

Regarding `CCc1[nH]c2c(CNc3cnccn3)cc(F)cc2c1C`, the cytotoxicity at 10 µM is -2.61%.

As to `O=c1c2ccc(C(F)(F)F)cc2ncn1CCCN1CCCCC1CO` (configuration not stated), the cytotoxicity at 10 µM is -5.98%.

Regarding `Cc1nonc1C1CCCN1Cc1ccc(C(=O)Nc2nccs2)cc1` (configuration not stated), the cytotoxicity at 10 µM stood at 76.7%.

On to `Cn1c(-c2cc3n(n2)CCCN(CC(=O)O)C3)nc2ccccc21`, for which the cytotoxicity at 10 µM amounted to 2.68%.

`Cc1ccc(CN2CCN(c3cncc(N(C)C)n3)CC2=O)cc1C`: the cytotoxicity at 10 µM is -2.53%.

`O=C1N(CCC2CCCCC2)CCCC1(O)CNCCc1ccccc1` (configuration not stated): the cytotoxicity at 10 µM is -8.92%.

With `CN1CCCC2(CC1)CCN(C(=O)CCc1ccccc1O)CC2`, the cytotoxicity at 10 µM is -32.1%.

In the case of `Cc1csc2nc3n(c(=O)c12)CCN(C(=O)c1ccncc1)CC3`, the cytotoxicity at 10 µM was -2.65%.

In the case of `COCCCN1CCC(C(=O)c2cc(F)ccc2F)CC1`, the cytotoxicity at 10 µM is -10.9%.

Consider `O=C(N1CCCCC1)N1CCN(CC(O)c2ccccc2)CC1` (configuration not stated), for which the cytotoxicity at 10 µM was -7.45%.

Consider `Cc1ccoc1C(=O)NC1CCN(Cc2cccc3ccccc23)CC1`, for which the cytotoxicity at 10 µM was 0.561%.

`CCn1cnnc1CNC(=O)c1cc(Cl)ccc1F`: the cytotoxicity at 10 µM was -7.75%.

Consider `Cc1ccc(NC2CCN(C(=O)COCC3CC3)CC2)nn1`, for which the cytotoxicity at 10 µM stood at 0.132%.

As to `Cc1nc(C)n(CC2CCCN(Cc3noc(C)n3)C2)n1` (configuration not stated), the cytotoxicity at 10 µM is -1.87%.

As for `CCc1ncncc1C(=O)N1CCCN(Cc2ccc(C)cc2)CC1`, the cytotoxicity at 10 µM was -0.611%.

For the compound `O=C(c1cc(C2CC2)on1)N1CCCC(n2cncn2)C1` (configuration not stated), the cytotoxicity at 10 µM is -14%.

For `NC(=O)C1CCCN(C(=O)c2cnc3c(cnn3C3CCCC3)c2)C1` (configuration not stated), the cytotoxicity at 10 µM was -5.54%.

For the compound `NC(=O)CC1CCN(C(=O)NCc2ccccc2-n2cccn2)CC1`, the cytotoxicity at 10 µM was determined as 2.19%.

On to `Clc1ccc(C2(CNC3=NCCN3)CC2)cc1`, for which the cytotoxicity at 10 µM turned out to be 7.38%.

As to `Cc1nc2c(c(NC3CC3)n1)CCN(C(=O)CCO)CC2`, the cytotoxicity at 10 µM is -68.3%.

For the compound `COCC1CN(CC2CC2)Cc2nn(CC3CC3)cc21` (configuration not stated), the cytotoxicity at 10 µM is -71.4%.

For `CCS(=O)(=O)N1CCCC2(COCCN(c3ccccn3)C2)C1` (configuration not stated), the cytotoxicity at 10 µM was -1.02%.

`COc1ncccc1CN1C[C@H]2CCN(c3ncccn3)C[C@H]2C1`: the cytotoxicity at 10 µM was 2.66%.

On to `COc1ncccc1CN1CCC2(CC1)CC(OCC1CC1)CO2` (configuration not stated), for which the cytotoxicity at 10 µM stood at 4.33%.

As to `O=C(C1CC=CC1)N1C[C@H]2CN(Cc3ccncc3)C(=O)[C@H]2C1`, the cytotoxicity at 10 µM is -86.6%.

As to `c1ccc(CN2Cc3nccn3CC(Cn3cccn3)C2)nc1` (configuration not stated), the cytotoxicity at 10 µM is -105%.

Consider `Cn1cc(N2CC3(COCCN(Cc4nccs4)C3)OCC2=O)cn1` (configuration not stated), for which the cytotoxicity at 10 µM was -79.9%.

Consider `Fc1ccc(CN2CC[C@H]3O[C@@H](COCC4CCOCC4)CC[C@H]32)cc1`, for which the cytotoxicity at 10 µM came to 7.64%.

In the case of `COc1ccc(CN2CCc3ncnc(OC(C)C)c3CC2)cc1`, the cytotoxicity at 10 µM is -1.99%.

As for `Cc1nc(CN2C(=O)C[C@H]3[C@H]2CCN3CC2CCOC2)cs1` (some centres not stated), the cytotoxicity at 10 µM is -151%.
